proKLK7 act: activates the human kallikrein-7 zymogen; P49862; purified proKLK7, EDANS-DABCYL substrate fluorescence; 100% is mature enzyme control, 0% vehicle; activation, % at 7 µM; hit rate 0.9% among 370,000;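 active = activation above the mean of all tested compounds plus 3 SD, computed per campaign excluding outliers beyond control limits, cut at about 13% in these data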
JMJD2C inh: human JMJD2C demethylase inhibition | Q9H3R0 | GST-JMJD2C(1-420) H3K9me3 demethylation, DELFIA europium | inhibition, % at 2.35 µM | hit rate 0.069% among 330,000 | AID 2099;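 active = more than half of a compound's replicate wells show inhibition beyond 50%, single wells judged on their own value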;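 note: signal counts dimethyl H3K9 product captured on neutravidin plate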
NR2E3 ag-1: activates human NR2E3 receptor; Q9Y5X4; CHO-S Gal4-NCOR/VP16-NR2E3 two-hybrid, luciferase; inhibition of corepressor binding, % at 3.98 µM; hit rate 0.35% among 360,000; AID 602229;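 active = inhibition above the mean of all tested compounds plus 3 SD, cut at about 70% in these data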;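 note: higher means lower luciferase signal from less NR2E3 corepressor binding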
Target sequence (Q9Y5X4 whole entry, looked up, the tested form may be a part): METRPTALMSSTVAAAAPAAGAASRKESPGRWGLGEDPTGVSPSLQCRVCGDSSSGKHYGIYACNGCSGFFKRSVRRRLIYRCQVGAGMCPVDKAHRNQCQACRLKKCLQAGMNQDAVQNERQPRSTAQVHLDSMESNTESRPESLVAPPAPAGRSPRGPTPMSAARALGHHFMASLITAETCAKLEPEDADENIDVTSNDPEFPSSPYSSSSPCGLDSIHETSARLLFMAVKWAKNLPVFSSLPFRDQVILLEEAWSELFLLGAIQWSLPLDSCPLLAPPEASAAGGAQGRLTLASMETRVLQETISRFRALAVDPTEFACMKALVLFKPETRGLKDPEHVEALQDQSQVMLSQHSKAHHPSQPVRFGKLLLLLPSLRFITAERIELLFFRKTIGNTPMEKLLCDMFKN
NR2E3 ag-2: activates human photoreceptor nuclear receptor NR2E3; inhibition of corepressor binding, % at 4.78 µM; GST-NR2E3/biotin-RetCOR TR-FRET, 1536-well; hit rate 0.12% among 320,000; Q9Y5X4;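 active = percent inhibition above the cutoff of mean plus 3 SD of all tested compounds, set per screening campaign, cut at about 20% in these data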
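system = GST-tagged NR2E3 plus biotinylated RetCOR corepressor | input = 1.35 nM GST-NR2E3 | also added = 7 nM biotin-RetCOR | schedule = 5 h incubation at 4 °C | measured by = TR-FRET with europium anti-GST and streptavidin-D2, 340 nm excitation | read-out = percent loss of FRET ratio relative to control wells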
ADAM17 inh: inhibitors of human ADAM17. P78536. recombinant ADAM17, EDANS/DABCYL FRET peptide cleavage. inhibition, % at 6.95 µM. hit rate 0.83% among 370,000;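 active = inhibition above the mean of compounds lying between control limits plus 3 SD, set per campaign, cut at about 8.5% in these data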
ADAM10 inh: ADAM10 inhibition, QFRET primary screen; O14672; recombinant ADAM10, EDANS/DABCYL FRET peptide cleavage, 3 h; inhibition, % at 7 µM; hit rate 0.62% among 370,000; AID 720582;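 active = inhibition above a per-campaign cutoff equal to the mean of compounds falling between control-based bounds plus 3 SD, cut at about 20% in these data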
KLK7 act conf: confirmation of human kallikrein-7 zymogen activators; shares compounds with proKLK7 act; purified proKLK7, EDANS-DABCYL substrate fluorescence; scaled: vehicle 0, mature enzyme 100; activation, % at 7 µM; hit rate 68% among 3,200; AID 686949;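 active = activation, as change over the incubation, above the mean of all tested compounds plus 3 SD, cut at about 13% in these data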
EDANS-DABCYL int: optically interferes with EDANS-DABCYL signal, flagging KLK7 hits. activation, % at 7 µM. EDANS-DABCYL substrate fluorescence interference, no enzyme, 4 h; solvent 0%, active enzyme control 100%. hit rate 80% among 3,200. shares compounds with proKLK7 act;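 active = activation above the all-compound mean plus 3 SD, ignoring values outside control-based bounds, cut at about 4.8% in these data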;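 note: value is the 4 h activation minus the activation read at time zero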
Large screens that a line does not name were inactive (follow-up assays come after a bar, where shown). Most compounds without a hit are left out; they make up all but 2.5% or so of the library.

Cc1ccc(S(=O)(=O)N(CC#N)CC#N)cc1	none
O=C(C1CCC1)N1CCc2cc(S(=O)(=O)Nc3ccc4c(c3)OCCO4)ccc21	none
Cc1cc(C)nc(NC(=O)c2ccc([N+](=O)[O-])o2)n1	proKLK7 act 133.3 | KLK7 act conf 151.0 | EDANS-DABCYL int 146.3
Cc1noc(C)c1NC(=O)N(C)C[C@@H]1Oc2cc(Br)ccc2S(=O)(=O)N([C@H](C)CO)C[C@@H]1C	none (no result: JMJD2C inh, NR2E3 ag-2)
COc1cc(OC)cc(C(=O)NC(=S)NNC(=O)[C@H]2C[C@@H]2c2ccccc2)c1	none
O=S(=O)(NCCc1ccccc1)c1ccc(F)cc1Br	none (no result: JMJD2C inh, NR2E3 ag-2)
COCc1cc(C)nc(SCC(=O)Nc2ccc(N3CCOCC3)cc2)c1C#N	none
N#Cc1c(N)n(-c2cccc(C(=O)O)c2)c2nc3ccccc3nc12	proKLK7 act 62 | KLK7 act conf 68 | EDANS-DABCYL int 65
CCOC(=O)CCc1c(C)c2ccc3c(c2oc1=O)CN(CCCO)CO3	proKLK7 act 52 | KLK7 act conf 71 | EDANS-DABCYL int 75
CC1CN(Cc2cc(=O)oc3cc(O)c(Cl)cc23)CC(C)O1 (stereo unspecified)	proKLK7 act 87 | KLK7 act conf 73 | EDANS-DABCYL int 70
Cc1cccc(-c2nnc(SCC(=O)Nc3ccc(-c4nc5ccc(C)cc5s4)cc3)n2Cc2ccco2)c1	proKLK7 act 67.8 (no result: JMJD2C inh, NR2E3 ag-1, NR2E3 ag-2) | KLK7 act conf 61.7 | EDANS-DABCYL int 91.6
Cc1cn(S(=O)(=O)c2ccc(Br)c3ccccc23)cn1	NR2E3 ag-2 31 (no result: proKLK7 act, NR2E3 ag-1, ADAM17 inh, ADAM10 inh)
CCOC(=O)CNC(=O)N(C)[C@H]1C[C@H]2c3[nH]c4c(-c5cccc(C)c5)cccc4c3CCN2C(=O)[C@H]1[C@H](C)O	none (no result: JMJD2C inh, NR2E3 ag-1, NR2E3 ag-2)
O=C(CCCCC(=O)NCCCc1ccccc1)NCCCc1ccccc1	none
CCN(c1ccccc1)S(=O)(=O)c1ccc(C(=O)N2CCN(c3ccccc3)CC2)cc1	none (no result: NR2E3 ag-2)
CCN1C(=O)/C(=C2\SC(=S)N(CCCOC)C2=O)c2ccccc21	proKLK7 act 19.7 | KLK7 act conf inactive | EDANS-DABCYL int inactive

Screens (PubChem BioAssay)
